The source of these data is ChEMBL document CHEMBL4184319, “Fluorescent-Labeled Selective Adenosine A2B Receptor Antagonist Enables Competition Binding Assay by Flow Cytometry” (J Med Chem, 2018).

The target of one test is T1, Adenosine receptor A2b (Homo sapiens, UniProt P29275).
T1 sequence (P29275 whole entry): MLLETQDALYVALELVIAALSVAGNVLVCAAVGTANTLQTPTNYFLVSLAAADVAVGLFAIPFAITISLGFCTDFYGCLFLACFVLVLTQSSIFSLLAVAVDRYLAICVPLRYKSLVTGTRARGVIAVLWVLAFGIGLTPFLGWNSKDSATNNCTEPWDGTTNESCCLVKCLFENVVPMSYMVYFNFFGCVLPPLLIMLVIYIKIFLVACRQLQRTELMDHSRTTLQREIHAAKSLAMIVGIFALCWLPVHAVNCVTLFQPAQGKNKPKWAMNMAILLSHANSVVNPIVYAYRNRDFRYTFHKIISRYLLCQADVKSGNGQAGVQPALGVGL
Description: Displacement of [3H]PSB-603 from recombinant human adenosine A2B receptor expressed in CHO cell membranes after 75 mins by liquid scintillation counting method. In outline: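 [³H]PSB-603 (0.3 nM) used with CHO membranes expressing human, mouse or rat A2BAR, 75 min at rt. Membranes pre-incubated 10-15 min with ADA 0.12 IU/mL. Nonspecific binding defined with 10 µM DPCPX. DMSO 2.5 % final. Filtration on GF/B with ice-cold 50 mM Tris-HCl pH 7.4 containing 0.1 % BSA, then scintillation counting. Curves used 6-7 concentrations over 3 log units. At least three experiments.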
Background: In a radioligand displacement assay an active substance lowers the binding of a labelled ligand.

The species entered for a further test is Homo sapiens. Description: Selectivity ratio of Ki for recombinant human adenosine A2A receptor expressed in HEK cell membranes to Ki for recombinant human adenosine A2B receptor expressed in CHO cell membranes. The format is cell-based.
Test [1] can be described thus: Selectivity ratio of Ki for recombinant human adenosine A3 receptor expressed in CHO cell membranes to Ki for recombinant rat adenosine A2B receptor expressed in CHO cell membranes. The format is cell-based.

SMILES strings stand for the structures. pKi: −log10 of the molar value.

`CCCn1c(=O)[nH]c2nc(-c3ccc(OCC(=O)NCCC4=C5C(C)=CC(C)=[N+]5[B-](F)(F)n5c(C)cc(C)c54)cc3)[nH]c2c1=O`: on Adenosine receptor A2b, the negative logarithm of the Ki (pKi) is 8.74. For the same compound, the Ratio Ki in the test listed under Homo sapiens was more than 150; in test [1], more than 1000.

For orientation: pKi means the negative decadic logarithm of the Ki, by convention in mol/L.
